Compounds with a hit are over-represented: about 3% of the library has one in this group of screens.
TRPC4 inh = TRPC4 (mouse) channel inhibition | Q9QUQ5 | HEK293 TRPC4beta/mu-opioid, DAMGO-evoked Fluo4 calcium flux; hits give low values | B-score at 10 µM | actives 0.39% (n = 300,000);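 active = B-score over 3 SD under the library average, no early fluorescence shift, positive overall ratio signal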
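Signal: kinetic Fluo4 fluorescence imaging of calcium influx. Material: stable TRPC4beta/mu-opioid receptor HEK293 cells. Probe or stimulus: DAMGO in two steps, submaximal then maximal.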
TRPC4 agonist = opens the mouse TRPC4 cation channel. HEK293 TRPC4beta/mu-opioid, Fluo4 calcium fluorescence; hits give high values. B-score at 10 µM. actives 0.49% (n = 310,000);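 active = B-score above 5 SD of library B-scores, and initial fluorescence ratio not above library mean plus 5 SD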;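 note: positive B-score marks a calcium rise read as TRPC4 activation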
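Assay system: HEK293 stable line with TRPC4beta plus mu-opioid receptor; schedule: 45 min room-temperature Fluo4 loading, 110 s read; technique: kinetic Fluo4 calcium fluorescence; evaluation: integrated baseline-normalised fluorescence ratio, converted to per-well B score; controls: buffer (low) and maximal DAMGO (high)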
TRPC4 potent = allosterically enhances the mouse TRPC4 cation channel; Q9QUQ5; actives 0.42% (n = 310,000); HEK293 TRPC4beta/mu-opioid, DAMGO EC20, Fluo-4 Ca2+ flux; hits give high values; B-score at 10 µM;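 active = B-score of calcium response area above 5 SD of library B-scores, with initial fluorescence ratio within 5 SD of library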;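 note: B-score of integrated fluorescence ratio over time as area under calcium response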
TRPC6 inh = blocks the mouse TRPC6 cation channel. AID 2553. actives 1.1% (n = 310,000). HEK293-TRPC6, membrane potential dye, ACh-evoked depolarization; hits give low values. B-score at 10 µM. Q61143;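 active = B-score under library mean minus 3 SD, initial fluorescence not abnormally high, positive integrated signal ratio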;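 note: B-score derived from integrated fluorescence ratio over the kinetic read; more negative B-score means stronger inhibition of depolarization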
Kir21 block = inhibitors of mouse Kir2.1 inward-rectifier potassium channel | actives 0.85% (n = 310,000) | HEK293-Kir2.1, FluxOR thallium flux fluorescence; hits give low values | B-score at 10 µM | AID 1672;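 active = fluorescence ratio B-score at or below minus 3 SD of library scores, with starting-brightness B-score within 2 SD, cut at about -4.2 in these data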;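 note: channel flux triggered by added potassium and thallium sulfate stimulus; B-score of peak minus minimum fluorescence over baseline after thallium stimulus; more negative B-score means stronger Kir2.1 block with less thallium influx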
Target sequence (P35561 whole entry, looked up): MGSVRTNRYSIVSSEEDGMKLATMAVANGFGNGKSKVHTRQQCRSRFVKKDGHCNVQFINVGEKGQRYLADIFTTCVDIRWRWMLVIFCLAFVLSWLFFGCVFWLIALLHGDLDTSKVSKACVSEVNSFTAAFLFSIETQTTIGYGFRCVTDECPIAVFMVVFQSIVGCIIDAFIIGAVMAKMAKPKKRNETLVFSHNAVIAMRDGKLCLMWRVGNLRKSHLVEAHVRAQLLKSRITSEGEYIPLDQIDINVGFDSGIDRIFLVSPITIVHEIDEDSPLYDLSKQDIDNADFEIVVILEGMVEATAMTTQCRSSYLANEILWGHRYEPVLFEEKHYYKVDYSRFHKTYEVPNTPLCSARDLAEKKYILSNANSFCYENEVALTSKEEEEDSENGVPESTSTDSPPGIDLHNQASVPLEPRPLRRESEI
TRPC6 act = activators of mouse TRPC6 channel | HEK293-TRPC6 membrane potential dye fluorescence; hits give high values | actives 0.13% (n = 310,000) | Q61143 | B-score at 10 µM;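 active = B-score of the integrated fluorescence ratio above library mean plus 3 SD, and starting fluorescence ratio within library mean plus 5 SD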;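 note: higher score means more depolarization so channel activation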
* hit, by the source's call; i = inactive.

SMILES | TRPC4 inh | TRPC4 agonist | TRPC4 potent | TRPC6 inh | Kir21 block | TRPC6 act
CNC(=O)Oc1ccc(N(C)C)cc1C(C)C | i | i | i | i | 0.87 | i
CCOc1cc(C=C2C(=O)NC(=O)NC2=O)ccc1OS(=O)(=O)c1ccccc1 | i | i | i | i | -5.5* | i
CC(Cc1ccccc1)NCC(=O)Nc1cc(N(C)C)nc2ccccc12 (stereo unspecified) | -6* | i | i | i | -2.4 | i
CCNC(=O)[C@H]1O[C@@H](n2cnc3c(N)ncnc32)[C@H](O)[C@@H]1O | i | 49* | i | i | 0.46 | i
CCC1=Nc2cc(C(=O)N3CCC4(CC3)OCCO4)ccc2Sc2ccc(C)cc21 | -6* | i | i | i | -1.1 | i
CC(=NCC1CCCO1)c1c(O)n(-c2ccccc2C)c(=O)[nH]c1=O (stereo unspecified) | i | i | i | i | -0.02 | i
CC(C)(C)c1ccc(C(=O)C2CCCN(C3CCC3)C2)cc1 (stereo unspecified) | i | 57* | i | i | -0.53 | i
CCOC(=O)C1(CCc2ccccc2)CCN(Cc2cccc3c2OCO3)CC1 | -6* | i | i | i | -0.35 | i
O=C(Cc1ccccc1)NC(Oc1ccccc1Cl)C(Cl)(Cl)Cl (stereo unspecified) | i | i | i | i | 0.4 | i
Cn1cnc(CCN)c1 | i | 143* | i | i | 1.3 | i
COc1ccc(-n2c(/C=C/c3cccc(F)c3)nc3ccccc3c2=O)c(OC)c1 | i | i | i | i | 0.58 | i
Oc1ccccc1-[n+]1c(-c2ccccc2)cc(-c2ccccc2)cc1-c1ccccc1 | i | i | i | i | -12* | i
COc1ccc(CC(C)NC2CCCCCC2)cc1 (stereo unspecified) | i | i | i | i | -2.5 | i
CC(=NCCN(C)C)c1c(O)n(Cc2ccccc2)c(=O)[nH]c1=O | i | i | i | i | -0.04 | i
CCC(=O)Nc1ccccc1 | i | i | i | i | 0.01 | i
CCOC(=O)C1(CCc2ccccc2)CCN(Cc2csc(C(C)=O)c2)CC1 | i | 49* | i | i | -1.6 | i
OC(CC#CCN1CCCCCC1)(c1ccccc1)C1CCCC1 (stereo unspecified) | i | i | i | i | -0.87 | i
CCC1(C(=O)c2ccc(C)cc2)C2c3ccccc3OC(=O)C21C(=O)O (stereo unspecified) | i | i | i | i | 0.4 | i
Cc1ccccc1CN1CCNCC1 | i | i | 15* | i | -0.02 | i
Clc1ccc(CN2CCNCC2)cc1 | i | 54* | i | i | 0.96 | i
Cc1ccc2c(c1)C1CN(C)CCC1N2C(=O)c1cn(-c2ccccc2)nc1-c1ccccc1 (stereo unspecified) | i | i | 23* | i | -0.7 | i
COc1cc(C=C2C(=O)NC(=O)NC2=O)ccc1OS(=O)(=O)c1ccccc1[N+](=O)[O-] | i | i | i | i | -2.5 | i
Cc1c(C=C2C(=O)NC(=O)NC2=O)c(=O)n(-c2ccccc2)n1C | i | i | i | i | 0.09 | i
O=c1[nH]c(=O)n(CCc2ccccc2)c(O)c1C=NC1CC1 | i | i | 14* | i | -0.19 | i
CSc1ncc(CN2CCCC(C(=O)c3ccccc3SC)C2)cn1 (stereo unspecified) | i | i | i | i | -0.22 | i
SMILES | TRPC4 inh | TRPC4 agonist | TRPC4 potent | TRPC6 inh | Kir21 block | TRPC6 act
COc1cc(Br)cc(CN2CCN(C)CC2)c1O | i | i | i | i | 0.13 | i
CC(C)C[C@H](NC(=O)[C@@H]1CCCN1C(=O)[C@@H](N)Cc1ccc(O)cc1)C(=O)NCC(N)=O | i | 53* | i | i | 0.07 | i
CCCOc1ccc(C(=O)NC(=S)N2C[C@H]3C[C@H](C2)c2cccc(=O)n2C3)cc1 | i | i | i | i | 0.13 | i
c1ccc2[nH]c(CCNC3CCCCC3)nc2c1 | i | 65* | i | i | -0.29 | i
N=Cc1c(O)n(-c2ccc(C34CC5CC(CC(C5)C3)C4)cc2)c(=O)[nH]c1=O | i | i | i | i | -0.9 | i
O=C(O)c1ccc(-[n+]2c(-c3ccccc3)cc(-c3ccccc3)cc2-c2ccccc2)cc1 | i | i | i | i | -0.64 | i
CCOC(=O)C1(c2ccccc2)CCN(CCC(C#N)(c2ccccc2)c2ccccc2)CC1 | i | 94* | i | i | -0.57 | i
CC(=NCc1ccco1)c1c(O)n(-c2ccc(C)cc2)c(=O)[nH]c1=O | i | i | i | i | 0.32 | i
CCN1CCN(S(=O)(=O)c2ccc(Cl)c(C(=O)Nc3ccc(C(=O)N(CC)CC)cc3)c2)CC1 | i | 48* | i | i | 1.7 | i
Oc1ccc(C(=C(Cl)Cl)c2ccc(O)cc2)cc1 | i | i | i | i | -5.6* | i
COc1ccc(NC(=O)C2C3CCC(O3)C2C(=O)O)c(OC)c1 (stereo unspecified) | i | i | i | i | 0.09 | i
O=P(Nc1cccnc1)(Oc1ccccc1Cl)Oc1ccccc1Cl | i | i | i | i | -4.8* | i
CC(C)OC1CCCC(O)C1CC(=O)O (stereo unspecified) | i | i | i | i | 0.25 | i
Cc1ccc(Cl)cc1N1CCN(CCN)CC1 | i | 155* | i | i | -0.07 | i
CCOc1cc(CNCCc2c[nH]c3ccccc23)cc(Cl)c1OC | i | 159* | i | i | -5.6* | i
Nc1ccccc1-[n+]1c(-c2ccccc2)cc(-c2ccccc2)cc1-c1ccccc1 | i | i | 25* | i | -5.8* | i
COc1ccccc1NC1(C#N)CCCCC1 | i | i | i | i | 0.85 | i
CCN1CCN(Cc2cc(Br)cc(Br)c2O)CC1 | i | 200* | i | i | 0.16 | i
c1cc2c(cc1CN1CCNCC1)OCO2 | i | i | i | i | 1.7 | i
Cn1cc[n+](C)c1P(=S)(c1ccccc1)c1ccccc1 | i | 66* | i | i | -0.17 | i
Cc1cc(OCCN2CC2)c2ccccc2n1 | i | i | i | i | -0.06 | i
COc1cccc(CNCCc2c[nH]c3ccccc23)c1OC | i | i | i | i | -2 | i
